Experimental data: ChEMBL document CHEMBL3351814, “Discovery of selective hexapeptide agonists to human neuromedin U receptors types 1 and 2” (J Med Chem, 2014)
Calls of active or inactive are those of the source. The calls are words filed in the database; no cut-off is given here. Where a SMILES comes first, the peptide text is derived from it. [ ]: non-standard residue; d: D form. The star is where a group is joined. Quinoline(6-carbonyl) = O=C(c1ccc2ncccc2c1)*; Propanoyl(3-(3-pyridyl)) = O=C(CCc1cccnc1)*; Acetyl(pyridin-2-yl) = O=C(Cc1ccccn1)*; 1Nal = N[C@@H](Cc1cccc2ccccc12)C(=O)O; Butanoyl(4-cHex) = O=C(CCCC1CCCCC1)*; Propanoyl(3-cHex) = O=C(CCC1CCCCC1)*; Acetyl(3-pyridyl) = O=C(Cc1cccnc1)*; Acetyl(4-pyridyl) = O=C(Cc1ccncc1)*; Butanoyl(4-Ph) = O=C(CCCc1ccccc1)*; Hydrocinnamoyl = O=C(CCc1ccccc1)*; Quinaldoyl = O=C(c1ccc2ccccc2n1)*; Tic = O=C(O)[C@@H]1Cc2ccccc2CN1; Cha = N[C@@H](CC1CCCCC1)C(=O)O; Agb = N=C(N)NCC[C@H](N)C(=O)O; Agp = N=C(N)NC[C@H](N)C(=O)O; Chg = N[C@H](C(=O)O)C1CCCCC1; Nle = CCCC[C@H](N)C(=O)O; Dab = NCC[C@H](N)C(=O)O; Nva = CCC[C@H](N)C(=O)O; Dap = NC[C@H](N)C(=O)O; PhAc = O=C(Cc1ccccc1)*; X1 = O=C(Cn1ccnc1)*

Target: Neuromedin-U receptor 2 (Homo sapiens, UniProt Q9GZQ4)
Sequence (Q9GZQ4 whole entry): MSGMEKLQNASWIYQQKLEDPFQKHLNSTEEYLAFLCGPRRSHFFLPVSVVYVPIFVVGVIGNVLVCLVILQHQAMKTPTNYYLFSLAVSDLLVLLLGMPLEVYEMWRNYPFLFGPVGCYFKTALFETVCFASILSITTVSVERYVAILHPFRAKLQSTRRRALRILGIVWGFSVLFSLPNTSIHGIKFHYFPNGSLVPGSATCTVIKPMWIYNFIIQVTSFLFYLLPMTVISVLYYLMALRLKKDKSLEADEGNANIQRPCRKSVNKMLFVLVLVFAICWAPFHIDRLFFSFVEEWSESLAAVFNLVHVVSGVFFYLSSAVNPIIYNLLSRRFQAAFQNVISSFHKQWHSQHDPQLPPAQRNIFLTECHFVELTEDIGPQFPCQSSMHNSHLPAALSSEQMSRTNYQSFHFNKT
Experiment: Agonist activity at human NMUR2 expressed in HEK293 cells at 1 to 100 nM by calcium mobilization assay relative to NMU
Format: functional, cell-based
Procedure, shortened: (§1)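 HEK293 cells transiently transfected with human NMUR1 or NMUR2 plasmid (FuGENE6), reseeded 18 h post-transfection at 4.0 × 10^4 cells/well on poly-D-lysine. After 18 h, loaded 40 min with 4 μM Fluo-4-AM in HBSS/HEPES/probenecid buffer pH 7.4 with 1% FCS, then washed. Peptides in buffer with 0.05% BSA and 0.001% Triton X-100. Maximal FLIPR signal expressed as % of hNMU at 1000 nM.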

Row | Molecule | Activity
1 | CC(C)C[C@H](NC(=O)CCc1ccccc1)C(=O)N[C@@H](Cc1ccccc1)C(=O)N[C@@H](CCN)C(=O)N1CCC[C@H]1C(=O)N[C@@H](CCCNC(=N)N)C(=O)N[C@@H](CC(N)=O)C(N)=O (Hydrocinnamoyl-LF[Dab]PRN-NH2) | Active
2 | CC(C)C[C@H](NC(=O)CCc1ccccc1)C(=O)N[C@@H](Cc1ccccc1)C(=O)N[C@@H](CCCNC(=N)N)C(=O)N1CCC[C@H]1C(=O)N[C@@H](CCCNC(=N)N)C(=O)N[C@@H](CC(=O)O)C(N)=O (Hydrocinnamoyl-LFRPRD-NH2) | inactive
3 | CC(C)C[C@H](NC(=O)CCc1ccccc1)C(=O)N[C@@H](CC1CCCCC1)C(=O)N[C@@H](CCCNC(=N)N)C(=O)N1CCC[C@H]1C(=O)N[C@@H](CCCNC(=N)N)C(=O)N[C@@H](CC(N)=O)C(N)=O (Hydrocinnamoyl-L[Cha]RPRN-NH2) | Active
4 | CCC[C@H](NC(=O)[C@H](CC(C)C)NC(=O)CCC1CCCCC1)C(=O)N[C@@H](CN)C(=O)N1CCC[C@H]1C(=O)N[C@@H](CCCNC(=N)N)C(=O)N[C@@H](CC(N)=O)C(N)=O ({Propanoyl(3-cHex)}-L[Nva][Dap]PRN-NH2) | Active
5 | CC(C)C[C@H](NC(=O)CCC1CCCCC1)C(=O)N[C@H](C(=O)N[C@@H](CN)C(=O)N1CCC[C@H]1C(=O)N[C@@H](CCCNC(=N)N)C(=O)N[C@@H](CC(N)=O)C(N)=O)C1CCCCC1 ({Propanoyl(3-cHex)}-L[Chg][Dap]PRN-NH2) | Active
6 | CC(C)C[C@H](NC(=O)CCc1ccccc1)C(=O)N[C@@H](Cc1ccccc1)C(=O)N[C@@H](CCCCN)C(=O)N1CCC[C@H]1C(=O)N[C@@H](CCCNC(=N)N)C(=O)N[C@@H](CC(N)=O)C(N)=O (Hydrocinnamoyl-LFKPRN-NH2) | inactive
7 | CC(C)C[C@H](NC(=O)CCc1ccccc1)C(=O)N[C@@H](Cc1ccccc1)C(=O)N[C@@H](CNC(=N)N)C(=O)N1CCC[C@H]1C(=O)N[C@@H](CCCNC(=N)N)C(=O)N[C@@H](CC(N)=O)C(N)=O (Hydrocinnamoyl-LF[Agp]PRN-NH2) | Active
8 | CC(C)C[C@H](NC(=O)CCCC1CCCCC1)C(=O)N[C@@H](Cc1ccccc1)C(=O)N[C@@H](CCCNC(=N)N)C(=O)N1CCC[C@H]1C(=O)N[C@@H](CCCNC(=N)N)C(=O)N[C@@H](CC(N)=O)C(N)=O ({Butanoyl(4-cHex)}-LFRPRN-NH2) | Active
9 | CC(C)C[C@H](NC(=O)CCc1ccccc1)C(=O)N[C@@H](Cc1ccccc1)C(=O)N[C@@H](CCCNC(=N)N)C(=O)N1CCC[C@H]1C(=O)N[C@@H](CCCNC(=N)N)C(=O)N[C@@H](C)C(N)=O (Hydrocinnamoyl-LFRPRA-NH2) | inactive
10 | CC(C)C[C@H](NC(=O)[C@H](CCCNC(=N)N)NC(=O)[C@@H]1CCCN1C(=O)[C@H](CCCNC(=N)N)NC(=O)[C@H](Cc1ccccc1)NC(=O)[C@H](CC(C)C)NC(=O)CCc1ccccc1)C(N)=O (Hydrocinnamoyl-LFRPRL-NH2) | inactive
11 | CC(C)C[C@H](NC(=O)CCC1CCCCC1)C(=O)N[C@@H](CC1CCCCC1)C(=O)N[C@@H](CCCNC(=N)N)C(=O)N1CCC[C@H]1C(=O)N[C@@H](CCCNC(=N)N)C(=O)N[C@@H](CC(N)=O)C(N)=O ({Propanoyl(3-cHex)}-L[Cha]RPRN-NH2) | Active
12 | H-FLFRPRN-NH2 | Active
13 | CCCC[C@H](NC(=O)[C@H](CC(C)C)NC(=O)CCC1CCCCC1)C(=O)N[C@@H](CN)C(=O)N1CCC[C@H]1C(=O)N[C@@H](CCCNC(=N)N)C(=O)N[C@@H](CC(N)=O)C(N)=O ({Propanoyl(3-cHex)}-L[Nle][Dap]PRN-NH2) | Active
14 | CC[C@H](C)[C@H](NC(=O)[C@H](CC(C)C)NC(=O)CCC1CCCCC1)C(=O)N[C@@H](CN)C(=O)N1CCC[C@H]1C(=O)N[C@@H](CCCNC(=N)N)C(=O)N[C@@H](CC(N)=O)C(N)=O ({Propanoyl(3-cHex)}-LI[Dap]PRN-NH2) | Active
15 | CC(C)C[C@H](NC(=O)[C@@H]1Cc2ccccc2CN1)C(=O)N[C@@H](Cc1ccccc1)C(=O)N[C@@H](CCCNC(=N)N)C(=O)N1CCC[C@H]1C(=O)N[C@@H](CCCNC(=N)N)C(=O)N[C@@H](CC(N)=O)C(N)=O (H-[Tic]LFRPRN-NH2) | Active
16 | CC(C)C[C@H](NC(=O)CCCc1ccccc1)C(=O)N[C@@H](Cc1ccccc1)C(=O)N[C@@H](CCCNC(=N)N)C(=O)N1CCC[C@H]1C(=O)N[C@@H](CCCNC(=N)N)C(=O)N[C@@H](CC(N)=O)C(N)=O ({Butanoyl(4-Ph)}-LFRPRN-NH2) | Active
17 | CC(C)C[C@H](NC(=O)CCc1ccccc1)C(=O)N[C@@H](Cc1ccccc1)C(=O)N[C@@H](CN)C(=O)N1CCC[C@H]1C(=O)N[C@@H](CCCNC(=N)N)C(=O)N[C@@H](CC(N)=O)C(N)=O (Hydrocinnamoyl-LF[Dap]PRN-NH2) | Active
18 | CC(C)C[C@H](NC(=O)CCC1CCCCC1)C(=O)N[C@@H](Cc1ccccc1)C(=O)N[C@@H](CCCNC(=N)N)C(=O)N1CCC[C@H]1C(=O)N[C@@H](CCCNC(=N)N)C(=O)N[C@@H](CC(N)=O)C(N)=O ({Propanoyl(3-cHex)}-LFRPRN-NH2) | Active
19 | CC(C)C[C@H](NC(=O)CCC1CCCCC1)C(=O)N[C@@H](CC1CCCCC1)C(=O)N[C@@H](CN)C(=O)N1CCC[C@H]1C(=O)N[C@@H](CCCNC(=N)N)C(=O)N[C@@H](CC(N)=O)C(N)=O ({Propanoyl(3-cHex)}-L[Cha][Dap]PRN-NH2) | Active
20 | CC(C)C[C@H](NC(=O)CCc1ccccc1)C(=O)N[C@@H](Cc1ccccc1)C(=O)N[C@@H](CCNC(=N)N)C(=O)N1CCC[C@H]1C(=O)N[C@@H](CCCNC(=N)N)C(=O)N[C@@H](CC(N)=O)C(N)=O (Hydrocinnamoyl-LF[Agb]PRN-NH2) | Active

Target: T1, Neuromedin-U receptor 1 (Homo sapiens) (UniProt Q9HB89)
T1 sequence (whole entry): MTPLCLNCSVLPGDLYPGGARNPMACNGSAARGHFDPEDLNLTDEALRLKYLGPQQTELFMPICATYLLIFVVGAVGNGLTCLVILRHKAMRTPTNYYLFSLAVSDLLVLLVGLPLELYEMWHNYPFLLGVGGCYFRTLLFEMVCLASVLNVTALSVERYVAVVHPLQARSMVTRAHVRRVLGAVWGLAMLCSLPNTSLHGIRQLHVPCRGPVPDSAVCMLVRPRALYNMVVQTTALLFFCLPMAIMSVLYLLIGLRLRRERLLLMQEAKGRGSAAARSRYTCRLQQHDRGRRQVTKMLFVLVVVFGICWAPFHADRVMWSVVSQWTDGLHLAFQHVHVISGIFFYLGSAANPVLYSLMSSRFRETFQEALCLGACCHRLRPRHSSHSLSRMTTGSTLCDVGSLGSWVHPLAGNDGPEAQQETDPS
Experiment: Agonist activity at human NMUR1 expressed in HEK293 cells at 1 to 100 nM by calcium mobilization assay relative to NMU
Format: functional, cell-based
Procedure, shortened: as §1

Row | Molecule | Activity
21 | N=C(N)NCCC[C@H](NC(=O)[C@@H]1CCCN1C(=O)[C@H](CCCNC(=N)N)NC(=O)[C@H](Cc1ccccc1)NC(=O)[C@H](Cc1ccccc1)NC(=O)c1ccc2ccccc2n1)C(=O)N[C@@H](CC(N)=O)C(N)=O (Quinaldoyl-FFRPRN-NH2) | inactive
22 | CC(C)C[C@H](NC(=O)CCc1ccccc1)C(=O)N[C@@H](Cc1ccccc1)C(=O)N[C@@H](CCCNC(=N)N)C(=O)N1CCC[C@H]1C(=O)N[C@@H](CCCNC(=N)N)C(=O)N[C@@H](CC(=O)O)C(N)=O (Hydrocinnamoyl-LFRPRD-NH2) | inactive
23 | N=C(N)NCCC[C@H](NC(=O)[C@@H]1CCCN1C(=O)[C@H](CCCNC(=N)N)NC(=O)[C@H](Cc1ccccc1)NC(=O)[C@H](Cc1ccccc1)NC(=O)Cc1ccccn1)C(=O)N[C@@H](CC(N)=O)C(N)=O ({Acetyl(pyridin-2-yl)}-FFRPRN-NH2) | Active
24 | N=C(N)NCCC[C@H](NC(=O)[C@@H]1CCCN1C(=O)[C@H](CCCNC(=N)N)NC(=O)[C@H](Cc1ccccc1)NC(=O)[C@H](Cc1ccccc1)NC(=O)CCc1cccnc1)C(=O)N[C@@H](CC(N)=O)C(N)=O ({Propanoyl(3-(3-pyridyl))}-FFRPRN-NH2) | Active
25 | N=C(N)NCCC[C@H](NC(=O)[C@@H]1CCCN1C(=O)[C@H](CCCNC(=N)N)NC(=O)[C@H](Cc1ccccc1)NC(=O)[C@H](Cc1ccccc1)NC(=O)Cn1ccnc1)C(=O)N[C@@H](CC(N)=O)C(N)=O (X1-FFRPRN-NH2) | Active
26 | CC(C)C[C@H](NC(=O)CCc1ccccc1)C(=O)N[C@@H](Cc1ccccc1)C(=O)N[C@@H](CCCNC(=N)N)C(=O)N1CCC[C@H]1C(=O)N[C@@H](CCCNC(=N)N)C(=O)N[C@@H](C)C(N)=O (Hydrocinnamoyl-LFRPRA-NH2) | inactive
27 | CC(C)C[C@H](NC(=O)[C@H](CCCNC(=N)N)NC(=O)[C@@H]1CCCN1C(=O)[C@H](CCCNC(=N)N)NC(=O)[C@H](Cc1ccccc1)NC(=O)[C@H](CC(C)C)NC(=O)CCc1ccccc1)C(N)=O (Hydrocinnamoyl-LFRPRL-NH2) | inactive
28 | CC(C)C[C@H](NC(=O)CCc1cccnc1)C(=O)N[C@@H](Cc1ccccc1)C(=O)N[C@@H](CCCNC(=N)N)C(=O)N1CCC[C@H]1C(=O)N[C@@H](CCCNC(=N)N)C(=O)N[C@@H](CC(N)=O)C(N)=O ({Propanoyl(3-(3-pyridyl))}-LFRPRN-NH2) | Active
29 | H-FLFRPRN-NH2 | Active
30 | N=C(N)NCCC[C@H](NC(=O)[C@@H]1CCCN1C(=O)[C@H](CCCNC(=N)N)NC(=O)[C@H](Cc1ccccc1)NC(=O)[C@H](Cc1ccccc1)NC(=O)Cc1ccncc1)C(=O)N[C@@H](CC(N)=O)C(N)=O ({Acetyl(4-pyridyl)}-FFRPRN-NH2) | Active
31 | N=C(N)NCCC[C@H](NC(=O)[C@@H]1CCCN1C(=O)[C@H](CCCNC(=N)N)NC(=O)[C@H](Cc1ccccc1)NC(=O)[C@H](Cc1cccc2ccccc12)NC(=O)CCc1cccnc1)C(=O)N[C@@H](CC(N)=O)C(N)=O ({Propanoyl(3-(3-pyridyl))}-[1Nal]FRPRN-NH2) | Active
32 | N=C(N)NCCC[C@H](NC(=O)[C@@H]1CCCN1C(=O)[C@H](CCCNC(=N)N)NC(=O)[C@H](Cc1ccccc1)NC(=O)[C@H](Cc1c[nH]c2ccccc12)NC(=O)CCc1cccnc1)C(=O)N[C@@H](CC(N)=O)C(N)=O ({Propanoyl(3-(3-pyridyl))}-WFRPRN-NH2) | Active
33 | CC(C)C[C@H](NC(=O)[C@@H]1Cc2ccccc2CN1)C(=O)N[C@@H](Cc1ccccc1)C(=O)N[C@@H](CCCNC(=N)N)C(=O)N1CCC[C@H]1C(=O)N[C@@H](CCCNC(=N)N)C(=O)N[C@@H](CC(N)=O)C(N)=O (H-[Tic]LFRPRN-NH2) | Active
34 | N=C(N)NCCC[C@H](NC(=O)[C@@H]1CCCN1C(=O)[C@H](CCCNC(=N)N)NC(=O)[C@H](Cc1ccccc1)NC(=O)[C@H](Cc1ccccc1)NC(=O)Cc1cccnc1)C(=O)N[C@@H](CC(N)=O)C(N)=O ({Acetyl(3-pyridyl)}-FFRPRN-NH2) | Active
35 | CC(C)C[C@H](NC(=O)Cc1ccccc1)C(=O)N[C@@H](Cc1ccccc1)C(=O)N[C@@H](CCCNC(=N)N)C(=O)N1CCC[C@H]1C(=O)N[C@@H](CCCNC(=N)N)C(=O)N[C@@H](CC(N)=O)C(N)=O (PhAc-LFRPRN-NH2) | Active
36 | N=C(N)NCCC[C@H](NC(=O)[C@@H]1CCCN1C(=O)[C@H](CCCNC(=N)N)NC(=O)[C@H](Cc1ccccc1)NC(=O)[C@H](Cc1ccccc1)NC(=O)c1ccc2ncccc2c1)C(=O)N[C@@H](CC(N)=O)C(N)=O ({Quinoline(6-carbonyl)}-FFRPRN-NH2) | inactive
